Measurements as given in ChEMBL document CHEMBL3526015, “Metabolism of the c-Fos/activator protein-1 inhibitor T-5224 by multiple human UDP-glucuronosyltransferase isoforms” (Drug Metab Dispos, 2011).

Legend:
[1] = Drug metabolism in human intestinal microsomes assessed as Vmax/Km ratio for T-5224 hydroxyl O-glucuronide formation per mg protein after 10 to 60 mins by HPLC method; format: ADME, Intestine, Microsome
Method in brief: (§1)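 Pooled liver microsomes (0.5 mg/mL) were incubated 10 min. Pooled intestinal microsomes (0.25 mg/mL) ran 10 min at T-5224 10–50 μM and 20 min at 1–5 μM. Buffer was 50 mM Tris-HCl pH 7.5 with 8 mM MgCl2, alamethicin and 2 mM UDPGA, at 37°C, in triplicate. Glucuronides G2/G3 were read by HPLC at 290 nm and fitted for Vmax/Km.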

[2] = Drug metabolism in human intestinal microsomes assessed as T-5224 acyl O-glucuronide formation after 10 to 60 mins by HPLC method; format: ADME, Intestine, Microsome; method in brief: as §1
[3] = Drug metabolism in human intestinal microsomes assessed as T-5224 acyl O-glucuronide formation per mg protein after 10 to 60 mins by HPLC method; format: ADME, Intestine, Microsome; method in brief: as §1
Liver microsome [4] = experiment: Drug metabolism in pooled human liver microsomes assessed as T-5224 acyl O-glucuronide formation in presence of UDPGA by LC-MS/MS method; format: ADME
[5] = biological target: T1, UDP-glucuronosyltransferase 1A1 (Homo sapiens, UniProt P22309); experiment: Substrate inhibition of human UGT1A1-mediated T-5224 hydroxyl O-glucuronide formation after 10 to 60 mins in presence of UDP-glucuronic acid by HPLC method; format: ADME
T1 sequence (P22309 whole entry): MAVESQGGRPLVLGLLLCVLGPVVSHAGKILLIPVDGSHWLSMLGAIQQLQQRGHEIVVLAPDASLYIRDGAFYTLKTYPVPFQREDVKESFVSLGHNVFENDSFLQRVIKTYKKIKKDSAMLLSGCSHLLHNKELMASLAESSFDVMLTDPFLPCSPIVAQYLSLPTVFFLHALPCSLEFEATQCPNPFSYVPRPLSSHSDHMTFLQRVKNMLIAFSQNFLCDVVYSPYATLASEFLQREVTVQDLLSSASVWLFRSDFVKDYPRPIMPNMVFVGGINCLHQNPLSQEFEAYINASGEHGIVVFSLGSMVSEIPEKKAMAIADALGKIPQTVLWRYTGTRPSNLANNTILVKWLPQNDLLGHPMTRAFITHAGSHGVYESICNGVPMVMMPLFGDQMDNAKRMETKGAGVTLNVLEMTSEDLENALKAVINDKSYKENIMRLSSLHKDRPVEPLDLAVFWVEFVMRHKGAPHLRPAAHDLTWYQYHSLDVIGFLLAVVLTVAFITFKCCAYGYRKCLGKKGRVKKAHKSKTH
Method in brief: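 Recombinant human UGT1A1, UGT1A3 or UGT1A8 from baculovirus-infected insect cells (0.1 mg protein/mL) in 50 mM Tris-HCl pH 7.5, 8 mM MgCl2, alamethicin, 2% DMSO. T-5224 at 1–50 μM with 2 mM UDPGA for 60 min at 37°C. HPLC with UV at 290 nm. Triplicates fitted to a substrate-inhibition model. kcat uses UGT content quantified by immunoblot against recombinant UGT1A1/UGT2B4 standards.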

Cytochrome P450 2B6 = biological target: T2, Cytochrome P450 2B6 (Homo sapiens, UniProt P20813); experiment: Drug metabolism assessed as human CYP2B6-mediated metabolite formation at 2 uM after 30 mins by HPLC method; format: ADME; conditions: recombinant enzyme, 0.5 h
T2 sequence (P20813 whole entry): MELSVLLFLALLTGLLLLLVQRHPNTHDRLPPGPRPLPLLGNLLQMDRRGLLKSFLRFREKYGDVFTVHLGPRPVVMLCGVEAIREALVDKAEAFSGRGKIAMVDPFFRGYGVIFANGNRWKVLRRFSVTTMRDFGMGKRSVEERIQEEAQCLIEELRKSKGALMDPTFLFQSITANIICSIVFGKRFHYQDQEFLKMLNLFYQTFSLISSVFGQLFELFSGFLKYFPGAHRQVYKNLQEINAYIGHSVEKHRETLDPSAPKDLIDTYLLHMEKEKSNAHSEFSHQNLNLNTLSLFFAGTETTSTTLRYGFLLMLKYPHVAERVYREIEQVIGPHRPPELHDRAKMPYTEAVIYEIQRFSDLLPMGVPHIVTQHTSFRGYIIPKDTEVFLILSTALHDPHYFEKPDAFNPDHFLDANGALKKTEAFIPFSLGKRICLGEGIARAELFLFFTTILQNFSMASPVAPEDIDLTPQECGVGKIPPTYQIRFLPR
Method in brief: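 Each recombinant human P450 was used at 50 pmol/mL with an NADPH-generating system and 2 μM 14C-T-5224 (0.5% DMSO final). Buffer was 100 mM Tris-HCl pH 7.5, except 100 mM potassium phosphate pH 7.4 for CYP2A6 and CYP2C9*1. Incubation ran 30 min at 37°C and was stopped with acetonitrile/methanol. Radioactive metabolite peaks were detected by C18 HPLC.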

Liver microsome [6] = experiment: Drug metabolism in pooled human liver microsomes assessed as T-5224 hydroxyl O-glucuronide formation at 10 uM after 10 mins by HPLC method; format: ADME
Method in brief: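 T-5224 at 10 μM incubated for 10 min at 37°C with UDPGA (2 mM) in pooled liver (0.5 mg protein/mL) or intestinal (0.25 mg protein/mL) microsomes. Buffer was 50 mM Tris-HCl pH 7.5 with 8 mM MgCl2 and alamethicin, after 5 min preincubation. Stopped with acetonitrile; glucuronides quantified by HPLC at 290 nm.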

Liver microsome [7] = experiment: Drug metabolism in human liver microsomes assessed as T-5224 hydroxyl O-glucuronide formation after 10 to 60 mins by HPLC method; format: ADME
Method in brief: (§2)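 Pooled liver (0.5 mg protein/mL) or intestinal (0.25 mg protein/mL) microsomes in 50 mM Tris-HCl pH 7.5, 8 mM MgCl2, alamethicin, 2% DMSO. T-5224 at 1–50 μM, 5 min preincubation at 37°C, started with 2 mM UDPGA. Incubated 10 min, or 20 min for intestinal microsomes at 1–5 μM. Acetonitrile stop, glucuronides by HPLC at 290 nm. Triplicates fitted to a substrate-inhibition model.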

Liver microsome [8] = experiment: Drug metabolism in human liver microsomes assessed as T-5224 acyl O-glucuronide formation after 10 to 60 mins by HPLC method; format: ADME; method in brief: as §1
Liver microsome [9] = experiment: Substrate inhibition of T-5224 hydroxyl O-glucuronide formation in human liver microsomes after 10 to 60 mins by HPLC method; method in brief: as §2
[10] = biological target: T1, UDP-glucuronosyltransferase 1A1; experiment: Drug metabolism assessed as Vmax/Km ratio for human UGT1A1-mediated T-5224 hydroxyl O-glucuronide formation per mg protein after 10 to 60 mins in presence of UDP-glucuronic acid by HPLC method; format: ADME; conditions: recombinant enzyme
Method in brief: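 Kinetics used recombinant UGT1A1, 1A3 or 1A8 (0.1 mg protein/mL) with T-5224 at 1–50 μM, 2 mM UDPGA and 60 min at 37°C, in triplicate. G2/G3 were measured by HPLC at 290 nm and fitted to a substrate-inhibition model (Vmax, Km, Ksi). UGT content was quantified by immunoblot, and kcat = Vmax/E0 was derived from it.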

Vmax/Km [1]: 34.6 µL/min
Km [2]: 5.88 µM
Vmax [3]: 241 pmol/min
Drug metabolism (Liver microsome [4]): metabolite_detected
Ki [5]: 4.67 µM
Drug metabolism (Cytochrome P450 2B6): metabolite_not_detected
Drug metabolism (Liver microsome [6]): metabolite_detected
Km (Liver microsome [7]): 15.7 µM
Km (Liver microsome [8]): 4.93 µM
Ki (Liver microsome [9]): 27 µM
Vmax/Km [10]: 26.2 µL/min
SMILES: O=C(O)CCc1cc(C(=O)c2ccc(OC3CCCC3)cc2O)ccc1OCc1ccc2c(O)noc2c1
